The array DNA melting data of Ke et al. (doi:10.1101/2024.01.08.574731)

What was measured:
[1] = melting temperature; fluorescence melt of hairpins on a sequencing array, two-state fit, raised by 9.35 °C to match UV melts; settings: sodium 0.088 M
How it was run: (§1)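 Cy3 fluorescence of library hairpins on a sequenced MiSeq flow cell, with annealed Cy3 and quencher oligos, was imaged in 50 mM Na-HEPES pH 8.0, 25 mM NaCl in 2.5 °C steps up to 60 °C. Signals were normalised to pre-quench Cy3 and to control variants. Melting temperature and folding enthalpy came from bootstrapped two-state fits, inverse-variance combined over four replicates. Fitted temperatures were raised by 9.35 °C to match UV melts.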

[2] = folding enthalpy; higher = less favourable; fluorescence melt of hairpins on a sequencing array, two-state fit; settings: sodium 0.088 M
How it was run: as §1

Row | Sequence | Tm [1] | folding enthalpy [2]
1 | GGAGACGAAAGTCGCTCC ((((((....)))..))) | 42.4 °C | -13 kcal/mol
2 | GGAGACGAAAGTCGGTCC ((((((....)))..))) | 39.8 °C | -12.3 kcal/mol
3 | GGAGAGAAATCTCC (((((....))))) | 45.1 °C | -18.4 kcal/mol
4 | GGAGATGGAAACATCTCC (((((((....))))))) | 65 °C | -38 kcal/mol
5 | GGAGCAGGAAACCACTCC ((((..(....)..)))) | 27.1 °C | -11.5 kcal/mol
6 | GGAGCAGGAAACTACTCC ((((.((....)).)))) | 41.1 °C | -27.4 kcal/mol
7 | GGAGCAGGAAACTGCCCC ((.((((....)))).)) | 49.7 °C | -17.4 kcal/mol
8 | GGAGCCGAAAGGCATCC ((((((....))).))) | 53.8 °C | -14.2 kcal/mol
9 | GGAGCCGAAAGGCATTCC ((((((....)))..))) | 33.1 °C | -10.3 kcal/mol
10 | GGAGCCGAAAGGCGTCC ((((((....))).))) | 53.4 °C | -9.6 kcal/mol
11 | GGAGCCGAAAGGCTATCC ((((((....)))..))) | 38.2 °C | -8.64 kcal/mol
12 | GGAGCCGAAAGGCTCTCC ((((((....)))..))) | 56.5 °C | -7.29 kcal/mol
13 | GGAGCCGAAAGGCTGTCC ((((((....)))..))) | 41 °C | -8.93 kcal/mol
14 | GGAGCCGAAAGGCTTCC ((((((....))).))) | 60.3 °C | -14.6 kcal/mol
15 | GGAGCCGGAAACAGCTCC (((((.(....).))))) | 51.3 °C | -27.7 kcal/mol
16 | GGAGCCGGAAACGGCTTC (.(((((....))))).) | 60.8 °C | -15 kcal/mol
17 | GGAGCCGGAAACGGTTCC (((.(((....))).))) | 58.5 °C | -45.1 kcal/mol
18 | GGAGCCTCGAAAGAGTCC (((..(((....)))))) | 25.9 °C | -9.23 kcal/mol
19 | GGAGCGCGAAAGCGTCC (((.(((....)))))) | 52.1 °C | -13.9 kcal/mol
20 | GGAGCGGCGAAAGCCTCC (((..(((....)))))) | 39.5 °C | -13.8 kcal/mol
21 | GGAGCTGCGAAAGCATCC (((..(((....)))))) | 32.4 °C | -9.48 kcal/mol
22 | GGAGCTGGAAACAGCCCC ((.((((....)))).)) | 54.3 °C | -24.2 kcal/mol
23 | GGAGCTGGAAACAGTTCC (((.(((....))).))) | 50 °C | -37 kcal/mol

Row | Sequence | Tm [1] | folding enthalpy [2]
24 | GGAGGAGGAAACTTCTCC ((((.((....)).)))) | 45.2 °C | -35.9 kcal/mol
25 | GGAGGCGAAAGCCAATCC ((((((....)))..))) | 33.6 °C | -10.4 kcal/mol
26 | GGAGGCGGAAACGCCTTC (.(((((....))))).) | 57.5 °C | -14.9 kcal/mol
27 | GGAGGCGGAAACGTCTCC ((((.((....)).)))) | 58.9 °C | -49.2 kcal/mol
28 | GGAGGGCGAAAGCCATCC (((.(((....))).))) | 66.3 °C | -33.8 kcal/mol
29 | GGAGGGTCGAAAGACTCC (((..(((....)))))) | 39.5 °C | -14.3 kcal/mol
30 | GGAGGTCGAAAGACGTCC (((.(((....))).))) | 57.8 °C | -37.7 kcal/mol
31 | GGAGGTGGAAACACCCCC ((.((((....)))).)) | 49.1 °C | -18.7 kcal/mol
32 | GGAGGTGGAAACACCTCC (((((((....))))))) | 68.6 °C | -40.8 kcal/mol
33 | GGAGGTGGAAACGCCTCC (((((.(....).))))) | 57.2 °C | -50 kcal/mol
34 | GGAGGTGGAAACGCCTTC (.(((.(....).))).) | 48.5 °C | -26.2 kcal/mol
35 | GGAGTAGGAAACTGCTCC ((((.((....)).)))) | 51.4 °C | -28.5 kcal/mol
36 | GGAGTCCGAAAGGAGTCC (((.(((....))).))) | 63.3 °C | -44.2 kcal/mol
37 | GGAGTCGGAAACGACTTC (.(((((....))))).) | 55.5 °C | -25.6 kcal/mol
38 | GGAGTCGGAAACGGCTTC (.((.((....)).)).) | 44.3 °C | -21.7 kcal/mol
39 | GGAGTCGGAAACGGTTCC (((..((....))..))) | 34.6 °C | -27.1 kcal/mol
40 | GGAGTGACGAAAGTCTCC (((..(((....)))))) | 38.8 °C | -18 kcal/mol
41 | GGAGTGGCGAAAGCCTCC (((..(((....)))))) | 44 °C | -15 kcal/mol
42 | GGAGTGGGAAACCACCCC ((.((((....)))).)) | 47.1 °C | -21.5 kcal/mol
43 | GGAGTGGGAAACCACTCC (((((((....))))))) | 68.2 °C | -38.6 kcal/mol
44 | GGAGTTGGAAACAGTTCC (((..((....))..))) | 35 °C | -13.4 kcal/mol
45 | GGATAAACGAAAGTTTCC (((..(((....)))))) | 27.7 °C | -17.1 kcal/mol
46 | GGATAACGAAAGTTCTCC (((.(((....))).))) | 41.3 °C | -32.7 kcal/mol
